Measurements taken from ChEMBL document CHEMBL5260841, “Discovery of N-(4-(6-Acetamidopyrimidin-4-yloxy)phenyl)-2-(2-(trifluoromethyl)phenyl)acetamide (CHMFL-FLT3-335) as a Potent FMS-like Tyrosine Kinase 3 Internal Tandem Duplication (FLT3-ITD) Mutant Selective Inhibitor for Acute Myeloid Leukemia” (J Med Chem, 2019).

What was measured:
[1] = AUC (0 to t) in Sprague-Dawley rat at 1 mg/kg, iv; type: ADME, organism-based; design: dose 1 mg/kg, route iv; details: in vivo
In short: (§1)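 Sprague-Dawley rats dosed IV at 1 mg/kg or by oral gavage at 10 mg/kg. Parameters from plasma exposure: AUC(0-t), AUC(0-∞), MRT, T1/2, Tmax, Vz, CLz, Cmax. Values are mean ± SD from three animals.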

[2] = MRT (0 to t) in Sprague-Dawley rat at 1 mg/kg, iv; type: ADME, organism-based; details: in vivo
In short: (§2)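 Sprague-Dawley rats were dosed either intravenously at 1 mg/kg or by oral gavage at 10 mg/kg. Plasma PK parameters were AUC(0-t), AUC(0-∞), MRT(0-t), T1/2, Tmax, Vz, CLz, Cmax and F%. Values are the mean ± SD of three independent animals.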

[3] = Cmax in Sprague-Dawley rat at 10 mg/kg, po; type: ADME, organism-based; design: dose 10 mg/kg, route po; details: in vivo; in short: as §1
[4] = Oral bioavailability in Sprague-Dawley rat at 10 mg/kg; type: ADME, organism-based; details: in vivo; in short: as §2
BaF3 [5] = test: Antiproliferative activity against mouse BaF3 cells transfected with TEL fused FLT3 K663Q mutant assessed as cell growth inhibition incubated for 72 hrs by CCK-8 assay; type: functional
In short: (§3)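 Kinase-transformed isogenic BaF3 lines grown in RPMI 1640 with 10% FBS, 2% L-glutamine and pen/strep at 37 °C, 5% CO2. Seeded at 1500-3000 cells/well and treated with a compound concentration series for 72 h. Viability read by CCK8 absorbance at 450 nm.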

BaF3 [6] = test: Antiproliferative activity against mouse BaF3 cells transfected with TEL fused FLT3 G697R mutant assessed as cell growth inhibition incubated for 72 hrs by CCK-8 assay; type: functional; in short: as §3
BaF3 [7] = test: Antiproliferative activity against mouse BaF3 cells transfected with FLT3 ITD D835I mutant assessed as cell growth inhibition incubated for 72 hrs by CCK-8 assay; type: functional; in short: as §3
BaF3 [8] = test: Antiproliferative activity against mouse BaF3 cells transfected with FLT3 ITD D835del mutant assessed as cell growth inhibition incubated for 72 hrs by CCK-8 assay; type: functional; in short: as §3
[9] = target: Mast/stem cell growth factor receptor Kit (Homo sapiens, UniProt P10721); test: Inhibition of KIT (unknown origin) assessed as residual activity at 1 uM preincubated for 60 mins followed by ATP addition and measured after 1 hr by ADP-Glo assay relative to control; details: time 2.0 hrs
Sequence of Mast/stem cell growth factor receptor Kit (P10721 whole entry): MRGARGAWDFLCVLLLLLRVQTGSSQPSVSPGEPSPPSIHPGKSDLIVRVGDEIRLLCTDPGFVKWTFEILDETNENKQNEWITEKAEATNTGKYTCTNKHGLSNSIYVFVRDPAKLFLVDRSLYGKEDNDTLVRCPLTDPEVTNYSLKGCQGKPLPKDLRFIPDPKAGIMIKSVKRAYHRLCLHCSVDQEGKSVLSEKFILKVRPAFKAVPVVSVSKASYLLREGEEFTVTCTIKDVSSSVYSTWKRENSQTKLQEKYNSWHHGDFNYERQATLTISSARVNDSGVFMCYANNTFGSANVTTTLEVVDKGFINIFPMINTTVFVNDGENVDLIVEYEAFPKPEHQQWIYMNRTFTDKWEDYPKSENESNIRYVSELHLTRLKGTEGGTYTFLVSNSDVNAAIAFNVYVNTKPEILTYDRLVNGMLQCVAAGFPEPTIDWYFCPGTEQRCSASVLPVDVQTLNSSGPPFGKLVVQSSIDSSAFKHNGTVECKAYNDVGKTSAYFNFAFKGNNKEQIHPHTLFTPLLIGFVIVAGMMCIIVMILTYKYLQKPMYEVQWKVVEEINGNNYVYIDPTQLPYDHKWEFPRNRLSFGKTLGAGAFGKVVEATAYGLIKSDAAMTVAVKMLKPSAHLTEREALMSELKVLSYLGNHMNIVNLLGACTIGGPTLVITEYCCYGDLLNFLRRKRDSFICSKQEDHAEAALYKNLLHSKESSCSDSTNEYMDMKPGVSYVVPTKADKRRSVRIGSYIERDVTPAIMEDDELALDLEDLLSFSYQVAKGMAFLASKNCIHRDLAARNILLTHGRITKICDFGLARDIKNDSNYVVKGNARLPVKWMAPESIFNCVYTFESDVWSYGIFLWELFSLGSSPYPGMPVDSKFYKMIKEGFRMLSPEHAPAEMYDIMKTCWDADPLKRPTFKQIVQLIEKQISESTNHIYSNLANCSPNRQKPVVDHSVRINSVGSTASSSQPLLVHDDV

[10] = target: Mitogen-activated protein kinase kinase kinase kinase 1 (Homo sapiens, UniProt Q92918); test: Inhibition of HPK1 (unknown origin) preincubated for 60 mins followed by ATP addition and measured after 1 hr by ADP-Glo assay
Sequence of Mitogen-activated protein kinase kinase kinase kinase 1 (Q92918 whole entry, the tested form may be a part): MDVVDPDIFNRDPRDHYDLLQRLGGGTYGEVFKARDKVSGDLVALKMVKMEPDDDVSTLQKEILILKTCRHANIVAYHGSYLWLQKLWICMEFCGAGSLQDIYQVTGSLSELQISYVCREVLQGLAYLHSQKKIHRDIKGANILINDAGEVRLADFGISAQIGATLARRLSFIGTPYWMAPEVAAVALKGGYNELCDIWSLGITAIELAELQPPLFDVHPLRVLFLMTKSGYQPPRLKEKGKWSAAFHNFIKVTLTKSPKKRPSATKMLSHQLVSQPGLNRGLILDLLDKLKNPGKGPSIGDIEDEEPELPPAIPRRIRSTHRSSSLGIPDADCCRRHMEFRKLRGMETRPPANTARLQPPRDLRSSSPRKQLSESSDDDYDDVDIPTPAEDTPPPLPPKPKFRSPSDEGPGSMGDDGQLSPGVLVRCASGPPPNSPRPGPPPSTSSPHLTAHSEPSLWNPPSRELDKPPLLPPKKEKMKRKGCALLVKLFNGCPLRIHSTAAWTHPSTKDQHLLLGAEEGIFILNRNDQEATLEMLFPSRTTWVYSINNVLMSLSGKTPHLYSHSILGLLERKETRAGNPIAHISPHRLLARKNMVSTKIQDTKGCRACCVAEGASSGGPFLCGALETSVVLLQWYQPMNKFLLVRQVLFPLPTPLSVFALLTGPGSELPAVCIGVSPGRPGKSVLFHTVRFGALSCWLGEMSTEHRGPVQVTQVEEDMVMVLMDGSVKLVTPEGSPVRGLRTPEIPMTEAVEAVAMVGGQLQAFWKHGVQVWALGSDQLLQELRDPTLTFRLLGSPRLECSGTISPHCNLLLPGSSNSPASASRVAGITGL

BaF3 [11] = test: Antiproliferative activity against mouse BaF3 cells transfected with TEL fused PDGFRbeta assessed as cell growth inhibition incubated for 72 hrs by CCK-8 assay; type: functional; in short: as §3
MOLM-14 [12] = test: Antiproliferative activity against human MOLM-14 cells transfected with FLT3-ITD mutant assessed as cell growth inhibition incubated for 72 hrs by CCK-8 assay; type: functional
In short: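 Cells kept at 37 °C, 5% CO2. MV4-11 grown in IMDM with 10% FBS. MOLM13, MOLM14, U937 and HL-60 grown in RPMI 1640 with 10% FBS. OCI-AML-2 grown in α-MEM with 20% FBS. Seeded at 1500-3000 cells/well and exposed to a concentration series for 72 h. Viability read by CCK8 absorbance at 450 nm.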

[13] = Cytotoxicity against CHO cells assessed as inhibition of cell growth; type: toxicity, cell-based, Cricetulus griseus; details: chinese hamster
[14] = target: T1, Signal transducer and activator of transcription 5A (Homo sapiens) (UniProt P42229); test: Inhibition of STAT5 phosphorylation at Tyr694 residue in human MV4-11 cells harboring FLT3-ITD mutant incubated for 4 hrs by Western blot analysis; type: cell-based; details: dose 0.01-3 µM
T1 sequence (whole entry): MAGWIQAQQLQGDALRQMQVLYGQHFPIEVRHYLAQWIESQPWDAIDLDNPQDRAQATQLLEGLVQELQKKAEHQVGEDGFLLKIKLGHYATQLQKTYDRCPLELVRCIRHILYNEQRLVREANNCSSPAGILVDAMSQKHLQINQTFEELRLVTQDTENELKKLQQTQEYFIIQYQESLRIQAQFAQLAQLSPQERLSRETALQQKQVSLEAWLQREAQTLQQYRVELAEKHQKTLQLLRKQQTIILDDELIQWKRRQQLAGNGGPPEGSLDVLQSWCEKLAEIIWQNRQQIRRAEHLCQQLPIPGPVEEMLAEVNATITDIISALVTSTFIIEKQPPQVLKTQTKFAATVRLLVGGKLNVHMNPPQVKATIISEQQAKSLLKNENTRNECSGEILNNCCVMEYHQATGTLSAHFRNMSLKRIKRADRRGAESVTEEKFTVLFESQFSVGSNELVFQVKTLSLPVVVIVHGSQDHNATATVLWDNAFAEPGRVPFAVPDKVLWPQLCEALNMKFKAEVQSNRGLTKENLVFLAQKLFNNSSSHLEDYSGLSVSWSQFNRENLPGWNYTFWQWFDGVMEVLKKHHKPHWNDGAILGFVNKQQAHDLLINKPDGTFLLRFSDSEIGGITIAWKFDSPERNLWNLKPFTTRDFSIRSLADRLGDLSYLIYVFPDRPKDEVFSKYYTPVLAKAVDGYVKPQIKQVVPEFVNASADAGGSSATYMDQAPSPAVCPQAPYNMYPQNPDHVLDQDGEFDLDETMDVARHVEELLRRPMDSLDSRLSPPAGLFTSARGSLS
In short: (§4)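 Cells were exposed to the compound at a series of concentrations for 4 h, and whole-cell lysates were analysed by Western blot. MV4-11 cells were grown in IMDM with 10% FBS. MOLM13 and MOLM14 cells were grown in RPMI 1640 with 10% FBS. All cultures were kept at 37 °C with 5% CO2.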

MOLM-14 [15] = test: Inhibition of AKT phosphorylation at Thr308 residue in human MOLM-14 cells harboring FLT3-ITD mutant incubated for 4 hrs by Western blot analysis; type: cell-based; details: dose 0.01-3 µM; in short: as §4
MOLM-13 = test: Downregulation of c-Myc protein expression in human MOLM-13 cells harboring FLT3-ITD mutant incubated for 4 hrs by Western blot analysis; type: functional, cell-based; details: dose 0.01-3 µM
In short: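 MOLM13 and MOLM14 cells exposed to the indicated concentrations for 4 h. Whole-cell lysates analysed by Western blot for c-Myc, alongside FLT3 Tyr589/591, STAT5, AKT and ERK phosphorylation.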

MOLM-14 [16] = test: Induction of apoptosis in human MOLM-14 cells harboring FLT3-ITD mutant assessed as increase in cleaved caspase-3 level incubated for 24 hrs by Western blot analysis; type: functional, cell-based; details: dose 0.1-3 µM

AUC(0-t) [1]: 1560 ng·h/mL
MRT last [2]: 1.9 h
Cmax [3]: 3630 ng/mL
F [4]: 171%
GI50 (BaF3 [5]): 9.4 µM
GI50 (BaF3 [6]): 0.54 µM
GI50 (BaF3 [7]): > 10 µM
GI50 (BaF3 [8]): > 10 µM
Activity [9]: 0.05%
IC50 [10]: > 10 µM
GI50 (BaF3 [11]): 0.04 µM
GI50 (MOLM-14 [12]): 0.343 µM
inhibition [14]: Dose-Dependent Effect
SMILES: CC(=O)Nc1cc(Oc2ccc(NC(=O)Cc3ccccc3C(F)(F)F)cc2)ncn1
GI50 [13]: > 10 µM
inhibition (MOLM-14 [15]): Dose-Dependent Effect
Activity (MOLM-13): Dose-Dependent Effect
Activity (MOLM-14 [16]): Dose-Dependent Effect
